Experimental data as given in ChEMBL document CHEMBL1157464, “1-[(3-Aryloxy-3-aryl)propyl]-1H-imidazoles, new imidazoles with potent activity against Candida albicans and dermatophytes. Synthesis, structure-activity relationship, and molecular modeling studies” (J Med Chem, 2008).
≈ marks a conversion by molar mass, not a printed value.

Tests used:
[1] = Cytotoxicity against human U937 cells assessed as reduction of cell viability after 24 hrs by MTT assay; assay type: cell-based, U-937
Outline: (§1)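 U937 and K562 cells, from ATCC, plated at 5 × 10^4/mL in phenol-red-free RPMI-1640 with 20% FBS and penicillin/streptomycin. Compounds added 2 h later at 25–100 µg/mL, then 24 h at 37 °C. MTT at 1 mg/mL for 3 h, formazan dissolved in isopropanol with 0.1 N HCl, absorbance read at 570 nm. CC50 is the concentration reducing viability by 50% versus the drug-free control.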

Candida albicans [2] = assay: Antifungal activity against Candida albicans ATCC 10261 at 35 degC after 48 hrs by broth microdilution test; assay type: functional; conditions: for MIC50: read-out: MIC50
Outline: (§2)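 Broth microdilution per NCCLS M27-A2. Stocks in 100% DMSO, diluted in RPMI 1640 with 0.165 M MOPS at pH 7.0; final range 0.25–128 µg/mL. Inoculum 1000–5000 cells/mL from SDA subcultures. […] C. parapsilosis ATCC22019 served as QC strain.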

[3] = Cytotoxicity against human K562 cells after assessed as reduction of cell viability 24 hrs by MTT assay; assay type: cell-based; outline: as §1
Candida parapsilosis = assay: Antifungal activity against Candida parapsilosis ATCC 22019 at 35 degC after 48 hrs by broth microdilution test; assay type: functional; conditions: Lodderomyces parapsilosis, ATCC 22019, 48 h; for MIC: read-out: MIC; for MFC: read-out: MFC; outline: as §2
Candida albicans [4] = assay: Antifungal activity against Candida albicans ATCC 10261 at 35 degC after 48 to 96 hrs by broth microdilution test; assay type: functional
Outline: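 Minimal fungicidal concentration for Candida. […] MFC is the lowest concentration allowing fewer than two colonies (99% killing).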

Arthrodermataceae [5] = assay: Antifungal activity against dermatophytes at 28 degC after 7 days by broth microdilution test; assay type: functional; conditions: 168 h
Outline: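 Ten clinical isolates (two M. canis, five M. gypseum, three T. mentagrophytes) tested by NCCLS M38-A broth microdilution in MOPS-buffered RPMI 1640, pH 7.0, over 0.25–128 µg/mL. Conidial/hyphal suspension from PDA slants (28 °C, 7 days) adjusted to 65–70% transmittance at OD530, then diluted 1:50.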

Arthrodermataceae [6] = assay: Antifungal activity against dermatophytes at 28 degC after 48 to 96 hrs by broth microdilution test
Arthrodermataceae [7] = assay: Antifungal activity against dermatophytes at 28 degC after 5 days by broth microdilution test; conditions: for MFC: Arthrodermataceae
Candida albicans [8] = assay: Antifungal activity against fluconazole-resistant Candida albicans isolated from oropharyngeal or vaginal disease patient after 48 hrs by broth microdilution test; assay type: functional
Candida albicans [9] = assay: Antifungal activity against fluconazole-sensitive Candida albicans Fe40 at 35 degC after 48 hrs by broth microdilution test; assay type: functional; outline: as §2
[10] = Candida albicans, ATCC 10261, 48 h, read-out: MIC
[11] = Candida albicans, ATCC 10261, 48 h
[12] = Candida albicans, ATCC 10261, 48 h, read-out: MIC90
[13] = Candida albicans, ATCC 10261, read-out: MFC

SMILES	CC50 at 24 h [1] [µM]	MIC (Candida albicans [2]; [10]) [µg/mL]	MIC50 (Candida albicans [2]; [11]) [µg/mL]	MIC90 (Candida albicans [2]; [12]) [µg/mL]	CC50 at 24 h [3] [µM]	MIC (Candida parapsilosis) [µg/mL]	MFC (Candida albicans [4]; [13]) [µg/mL]	MIC (Arthrodermataceae [5]) [µg/mL]	MIC50 (Arthrodermataceae [5]) [µg/mL]	MIC90 (Arthrodermataceae [5]) [µg/mL]	MFC50 (Arthrodermataceae [6]) [µg/mL]	MFC (Candida parapsilosis) [µg/mL]	MFC90 (Arthrodermataceae [7]) [µg/mL]	MFC (Arthrodermataceae [7]) [µg/mL]	MFC50 (Candida albicans [4]) [µg/mL]	MFC90 (Candida albicans [4]) [µg/mL]	MIC (Candida albicans [8]) [µg/mL]	MIC (Candida albicans [9]) [µg/mL]	further results
Cc1ccc(OC(Cn2ccnc2)c2ccc(Cl)cc2)cc1 (stereo unspecified)	150	22.3 (≈ 71.3 µM)	16 (≈ 51.2 µM)	32 (≈ 102 µM)	99	4 (≈ 12.8 µM)	32 (≈ 102 µM)	–	–	–	–	–	–	–	–	–	–	–	–
Clc1ccc(C(CCn2ccnc2)Oc2cc(Cl)cc(Cl)c2)cc1 (stereo unspecified)	180	7.7 (≈ 20.2 µM)	8 (≈ 21 µM)	16 (≈ 41.9 µM)	135	1 (≈ 2.62 µM)	16.5 (≈ 43.2 µM)	5 (≈ 13.1 µM)	4 (≈ 10.5 µM)	8 (≈ 21 µM)	8 (≈ 21 µM)	4 (≈ 10.5 µM)	16 (≈ 41.9 µM)	10 (≈ 26.2 µM)	16 (≈ 41.9 µM)	16 (≈ 41.9 µM)	–	–	–
Cc1ccc(OC(CCn2ccnc2)c2ccccc2)cc1 (racemic)	141	–	8 (≈ 27.4 µM)	–	95.9	2 (≈ 6.84 µM)	–	17.2 (≈ 58.8 µM)	16 (≈ 54.7 µM)	32 (≈ 109 µM)	32 (≈ 109 µM)	16 (≈ 54.7 µM)	32 (≈ 109 µM)	28.8 (≈ 98.5 µM)	16 (≈ 54.7 µM)	16 (≈ 54.7 µM)	–	–	MIC (Candida albicans [2]): 9.4 µg/mL (≈ 32.1 µM); MIC90 (Candida albicans [2]): 16 µg/mL (≈ 54.7 µM); MFC (Candida albicans [4]): 13.6 µg/mL (≈ 46.5 µM)
CCC(C)n1ncn(-c2ccc(N3CCN(c4ccc(OC[C@@H]5CO[C@@](Cn6cncn6)(c6ccc(Cl)cc6Cl)O5)cc4)CC3)cc2)c1=O (stereo partly specified) [ITRACONAZOLE]	–	0.5 (≈ 0.709 µM)	0.5 (≈ 0.709 µM)	1 (≈ 1.42 µM)	–	0.06 (≈ 0.085 µM)	> 1	0.14 (≈ 0.198 µM)	0.125 (≈ 0.177 µM)	0.25 (≈ 0.354 µM)	1 (≈ 1.42 µM)	0.25 (≈ 0.354 µM)	2 (≈ 2.83 µM)	1.4 (≈ 1.98 µM)	>1	>1	16 (≈ 22.7 µM)	0.031 (≈ 0.0439 µM)	–
C[C@@H](c1ncncc1F)[C@](O)(Cn1cncn1)c1ccc(F)cc1F [VORICONAZOLE]	–	0.89 (≈ 2.55 µM)	0.25 (≈ 0.716 µM)	> 1	–	0.015 (≈ 0.0429 µM)	26 (≈ 74.4 µM)	0.03 (≈ 0.0859 µM)	0.016 (≈ 0.0458 µM)	0.06 (≈ 0.172 µM)	1 (≈ 2.86 µM)	0.125 (≈ 0.358 µM)	1 (≈ 2.86 µM)	0.9 (≈ 2.58 µM)	>16	>16	16 (≈ 45.8 µM)	0.016 (≈ 0.0458 µM)	–
